Key:
[1] = molecular target: T1, Peroxisome proliferator-activated receptor gamma (Mus musculus) (UniProt P37238); assay: Agonist activity at mouse PPARgamma expressed in CV1 cells at 10 uM by transactivation assay; format: functional, cell-based; conditions: CV-1
T1 sequence (whole entry): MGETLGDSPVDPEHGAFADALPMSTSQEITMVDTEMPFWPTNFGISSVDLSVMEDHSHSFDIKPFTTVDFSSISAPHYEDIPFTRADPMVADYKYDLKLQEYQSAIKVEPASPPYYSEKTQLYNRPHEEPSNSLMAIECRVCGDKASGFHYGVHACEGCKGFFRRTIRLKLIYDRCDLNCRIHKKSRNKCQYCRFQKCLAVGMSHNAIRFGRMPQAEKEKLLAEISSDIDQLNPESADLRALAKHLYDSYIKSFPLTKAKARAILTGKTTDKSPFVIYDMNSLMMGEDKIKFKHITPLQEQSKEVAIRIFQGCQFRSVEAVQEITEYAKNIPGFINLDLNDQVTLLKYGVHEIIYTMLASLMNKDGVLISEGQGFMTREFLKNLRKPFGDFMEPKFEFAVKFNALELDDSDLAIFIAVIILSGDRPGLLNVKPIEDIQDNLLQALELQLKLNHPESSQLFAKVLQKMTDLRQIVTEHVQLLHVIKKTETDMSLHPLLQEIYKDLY

[2] = molecular target: T2, Peroxisome proliferator-activated receptor delta (Homo sapiens) (UniProt Q03181); assay: Agonist activity at human PPARdelta expressed in CV1 cells at 10 uM by transactivation assay; format: functional, cell-based; conditions: CV-1
T2 sequence (whole entry): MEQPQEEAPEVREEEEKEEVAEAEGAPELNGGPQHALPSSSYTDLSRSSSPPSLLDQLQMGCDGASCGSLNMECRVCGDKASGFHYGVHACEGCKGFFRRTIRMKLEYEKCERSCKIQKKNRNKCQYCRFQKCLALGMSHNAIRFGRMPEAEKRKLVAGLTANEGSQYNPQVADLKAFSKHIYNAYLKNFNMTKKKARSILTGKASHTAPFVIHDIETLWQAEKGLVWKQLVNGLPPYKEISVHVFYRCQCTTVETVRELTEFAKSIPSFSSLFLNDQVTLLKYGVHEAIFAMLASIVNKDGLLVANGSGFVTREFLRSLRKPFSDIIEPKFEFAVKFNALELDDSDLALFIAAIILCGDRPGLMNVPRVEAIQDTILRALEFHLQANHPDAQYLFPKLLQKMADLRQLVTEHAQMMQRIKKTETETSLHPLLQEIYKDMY
Procedure, shortened: (§1)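 Human full-length PPAR subtype (pSG5) cotransfected into CV-1 cells with a PPRE (rat acyl-CoA oxidase, ×3)–TK firefly luciferase reporter and a Renilla TK control. Cells were cultured in DMEM/10% FBS at 37 °C under 5% CO2, then exposed to compound at 10 µM (0.1% DMSO final) for 48 h. The dual-luciferase read-out is given as a percentage of the positive control's maximum activity (n = 2).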

Mus musculus [3] = assay: Hypolipidemic effect on diabetic KK-Ay mouse assessed as increase in plasma HDL cholesterol level at 1 mg/kg/day, po after 4 days; format: functional
Procedure, shortened: (§2)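 Male KK-Ay mice, 10 weeks old and fed chow ad libitum, were dosed orally once daily for 4 days (n = 5) with suspensions in 0.5% methylcellulose. On the day after the last dose, nonfasted tail-vein plasma was assayed enzymatically for TG and glucose. Vena cava plasma taken under pentobarbital had lipoprotein cholesterol measured by HPLC with on-line enzymatic detection. Values are % change of the group mean from vehicle controls.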

[4] = molecular target: T3, Peroxisome proliferator-activated receptor gamma (Homo sapiens, UniProt P37231); assay: Agonist activity at human PPARgamma expressed in CV1 cells by transactivation assay; format: functional, cell-based, CV-1
T3 sequence (P37231 whole entry): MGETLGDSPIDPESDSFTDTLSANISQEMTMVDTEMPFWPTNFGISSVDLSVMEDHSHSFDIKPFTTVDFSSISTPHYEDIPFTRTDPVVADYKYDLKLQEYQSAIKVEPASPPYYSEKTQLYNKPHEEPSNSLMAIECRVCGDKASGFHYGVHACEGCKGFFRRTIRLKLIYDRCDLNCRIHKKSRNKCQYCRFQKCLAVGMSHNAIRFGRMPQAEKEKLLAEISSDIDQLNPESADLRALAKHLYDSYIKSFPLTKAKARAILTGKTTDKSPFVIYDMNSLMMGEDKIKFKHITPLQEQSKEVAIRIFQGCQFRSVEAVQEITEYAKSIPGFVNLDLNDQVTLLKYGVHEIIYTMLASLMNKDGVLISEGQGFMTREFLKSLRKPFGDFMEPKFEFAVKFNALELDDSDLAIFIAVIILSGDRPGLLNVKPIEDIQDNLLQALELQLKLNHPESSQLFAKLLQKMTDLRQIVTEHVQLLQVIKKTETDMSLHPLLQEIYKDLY

Mus musculus [5] = assay: Hypolipidemic effect on diabetic KK-Ay mouse assessed as reduction of plasma triglyceride level at 1 mg/kg/day, po after 4 days; format: functional; design: scale not given: the % may be the effect or the level left; procedure, shortened: as §2
[6] = molecular target: T4, Peroxisome proliferator-activated receptor alpha (Homo sapiens, UniProt Q07869); assay: Agonist activity at human PPARalpha expressed in CV1 cells by transactivation assay; format: functional, cell-based, CV-1
T4 sequence (Q07869 whole entry): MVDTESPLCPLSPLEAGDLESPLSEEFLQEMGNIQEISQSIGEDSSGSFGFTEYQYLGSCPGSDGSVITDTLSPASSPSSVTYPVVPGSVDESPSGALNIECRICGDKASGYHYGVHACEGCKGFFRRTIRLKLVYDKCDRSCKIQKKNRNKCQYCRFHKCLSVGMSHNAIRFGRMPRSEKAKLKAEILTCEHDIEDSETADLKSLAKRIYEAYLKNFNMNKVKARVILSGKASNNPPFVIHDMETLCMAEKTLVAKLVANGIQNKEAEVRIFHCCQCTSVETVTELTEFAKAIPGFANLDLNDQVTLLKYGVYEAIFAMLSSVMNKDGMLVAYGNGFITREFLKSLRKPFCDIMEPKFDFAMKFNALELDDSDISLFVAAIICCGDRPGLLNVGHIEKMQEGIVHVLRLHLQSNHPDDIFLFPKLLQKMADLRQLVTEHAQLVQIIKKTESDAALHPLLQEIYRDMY

Mus musculus [7] = assay: Hypoglycemic effect on diabetic KK-Ay mouse assessed as reduction of plasma glucose level at 1 mg/kg/day, po after 4 days; format: functional; design: scale not given: the % may be the effect or the level left; procedure, shortened: as §2
[8] = molecular target: T5, Peroxisome proliferator-activated receptor alpha (Mus musculus, UniProt P23204); assay: Agonist activity at mouse PPARalpha expressed in CV1 cells by transactivation assay; format: functional, cell-based, CV-1
T5 sequence (P23204 whole entry): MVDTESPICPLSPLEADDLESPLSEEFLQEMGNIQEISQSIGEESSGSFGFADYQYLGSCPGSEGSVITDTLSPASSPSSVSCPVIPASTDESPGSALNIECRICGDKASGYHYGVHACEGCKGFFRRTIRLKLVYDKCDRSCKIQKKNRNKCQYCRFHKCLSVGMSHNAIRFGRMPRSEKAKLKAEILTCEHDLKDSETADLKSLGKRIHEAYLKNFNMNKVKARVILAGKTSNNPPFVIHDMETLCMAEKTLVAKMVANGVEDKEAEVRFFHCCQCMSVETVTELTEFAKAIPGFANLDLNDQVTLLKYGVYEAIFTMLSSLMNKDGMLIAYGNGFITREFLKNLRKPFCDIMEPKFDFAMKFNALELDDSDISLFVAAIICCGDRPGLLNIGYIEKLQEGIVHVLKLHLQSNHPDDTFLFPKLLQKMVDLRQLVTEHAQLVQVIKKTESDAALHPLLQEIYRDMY

Mus musculus [9] = assay: Hypolipidemic effect on diabetic KK-Ay mouse assessed as reduction of plasma VLDL cholesterol level at 1 mg/kg/day, po after 4 days; format: functional; design: scale not given: the % may be the effect or the level left; procedure, shortened: as §2
[10] = molecular target: T6, Peroxisome proliferator-activated receptor gamma (Homo sapiens) (UniProt P37231); assay: Agonist activity at human PPARgamma expressed in CV1 cells at 10 uM by transactivation assay; format: functional, cell-based; conditions: CV-1; procedure, shortened: as §1
T6 sequence (whole entry): T3 sequence (P37231 whole entry)

[11] = Selectivity for mouse PPARalpha over human PPARalpha
[12] = molecular target: T7, Peroxisome proliferator-activated receptor gamma (Mus musculus, UniProt P37238); assay: Agonist activity at mouse PPARgamma expressed in CV1 cells by transactivation assay; format: functional, cell-based, CV-1
T7 sequence (P37238 whole entry): T1 sequence (whole entry)

[13] = molecular target: T8, Peroxisome proliferator-activated receptor alpha (Homo sapiens) (UniProt Q07869); assay: Agonist activity at human PPARalpha expressed in CV1 cells at 10 uM by transactivation assay; format: functional, cell-based; conditions: CV-1; procedure, shortened: as §1
T8 sequence (whole entry): T4 sequence (Q07869 whole entry)

[14] = molecular target: T9, Peroxisome proliferator-activated receptor delta (Homo sapiens, UniProt Q03181); assay: Agonist activity at human PPARdelta expressed in CV1 cells by transactivation assay; format: functional, cell-based, CV-1
T9 sequence (Q03181 whole entry): T2 sequence (whole entry)

Mus musculus [15] = assay: Hypolipidemic effect on diabetic KK-Ay mouse assessed as increase in plasma HDL cholesterol level at 300 mg/kg/day, po after 4 days; format: functional; procedure, shortened: as §2
Mus musculus [16] = assay: Hypoglycemic effect on diabetic KK-Ay mouse assessed as reduction of plasma glucose level at 300 mg/kg/day, po after 4 days; format: functional; design: scale not given: the % may be the effect or the level left; procedure, shortened: as §2
Mus musculus [17] = assay: Hypolipidemic effect on diabetic KK-Ay mouse assessed as reduction of plasma VLDL cholesterol level at 300 mg/kg/day, po after 4 days; format: functional; design: scale not given: the % may be the effect or the level left; procedure, shortened: as §2
Mus musculus [18] = assay: Hypolipidemic effect on diabetic KK-Ay mouse assessed as reduction of plasma triglyceride level at 300 mg/kg/day, po after 4 days; format: functional; design: scale not given: the % may be the effect or the level left; procedure, shortened: as §2
Homo sapiens = organism: Homo sapiens; assay: Selectivity for human PPARalpha over human PPARgamma

Activity [2] [%]	EC50 [4] [nM]	EC50 [6] [nM]	Activity [10] [%]	SMILES	other results
0	100000	300		Cc1oc(-c2ccccc2)nc1CCCC[C@H]1CO[C@@](C)(C(=O)O)OC1	Activity [1]: 11%; Activity (Mus musculus [3]): 36%; Activity (Mus musculus [5]): -46%; Activity (Mus musculus [7]): -12%; EC50 [8]: 1000 nM; Activity (Mus musculus [9]): -29%
5		300	23	Cc1ccccc1-c1nc(CCCC[C@H]2CO[C@@](C)(C(=O)O)OC2)c(C)o1	
16		30	34	Cc1cccc(-c2nc(CCCC[C@H]3CO[C@@](C)(C(=O)O)OC3)c(C)o2)c1	
25		10	45	Cc1ccc(-c2nc(CCCC[C@H]3CO[C@@](C)(C(=O)O)OC3)c(C)o2)cc1F	Activity (Mus musculus [3]): 21%; Selectivity ratio [11]: 10; Activity (Mus musculus [5]): -53%; EC50 [12]: 10000 nM; Activity (Mus musculus [7]): -12%; EC50 [8]: 100 nM; Activity (Mus musculus [9]): -63%
0			0	Cc1ccc(-c2nc(CCCC[C@H]3CO[C@@](C)(C(=O)O)OC3)c(C)n2C)cc1	Activity [13]: 6%
34		30	41	Cc1oc(-c2ccc(C(F)(F)F)cc2)nc1CCCC[C@H]1CO[C@@](C)(C(=O)O)OC1	
0	3000	10		CCc1ccc(-c2nc(CCCC[C@H]3CO[C@@](C)(C(=O)O)OC3)c(C)o2)cc1	Selectivity ratio (Homo sapiens): 300

More lines, now with the values behind:

SMILES	Activity [2] [%]	EC50 [4] [nM]	EC50 [6] [nM]	Activity [10] [%]	other results
CCc1oc(-c2ccc(C)cc2)nc1CCCC[C@H]1CO[C@@](C)(C(=O)O)OC1	3	10000	30		
Cc1ccc(-c2nc(CCCC[C@H]3CO[C@@](C)(C(=O)O)OC3)c(C)o2)cc1C	0		3	42	Activity [1]: 42%; Activity (Mus musculus [3]): 21%; Selectivity ratio [11]: 10; Activity (Mus musculus [5]): -89%; Activity (Mus musculus [7]): -32%; EC50 [8]: 30 nM; Activity (Mus musculus [9]): -92%
Cc1ccc(-c2nc(CCCC[C@H]3CO[C@@](C)(C(=O)O)OC3)c(C(F)(F)F)o2)cc1	24	3000	300		
COc1ccc(-c2nc(CCCC[C@H]3CO[C@@](C)(C(=O)O)OC3)c(C)o2)cc1	20		30	18	
Cc1oc(-c2ccc(Cl)cc2)nc1CCCC[C@H]1CO[C@@](C)(C(=O)O)OC1	9		30	21	
Cc1ccc(-c2nc(CCCC[C@H]3CO[C@@](C)(C(=O)O)OC3)c(C)o2)c(C)c1	16		30	35	
Cc1ccc(-c2nc(CCCC[C@H]3CO[C@@](C)(C(=O)O)OC3)c(C)o2)cc1	7	9600		31	Activity [1]: 45%; Activity (Mus musculus [3]): 34%; Activity (Mus musculus [5]): -71%; EC50 [14]: > 100000 nM; Activity (Mus musculus [7]): -21%; EC50 [8]: 30 nM; Activity (Mus musculus [9]): -50%
Cc1ccc(-c2nc(CCCC[C@H]3CO[C@@](C)(C(=O)O)OC3)c(C)s2)cc1	0		300	25	
CC(C)(Oc1ccc(C(=O)c2ccc(Cl)cc2)cc1)C(=O)O [FENOFIBRIC ACID]			> 100000		Activity (Mus musculus [15]): 17%; Activity (Mus musculus [16]): -25%; Activity (Mus musculus [17]): -31%; EC50 [14]: > 100000 nM; Activity (Mus musculus [18]): -40%
CC(C)(Oc1ccc(CCNC(=O)c2ccc(Cl)cc2)cc1)C(=O)O [BEZAFIBRATE]		3000			EC50 [14]: 30000 nM

— ChEMBL document CHEMBL1143171, “Structure-activity studies on 1,3-dioxane-2-carboxylic acid derivatives, a novel class of subtype-selective peroxisome proliferator-activated receptor alpha (PPARalpha) agonists” (Bioorg Med Chem, 2008)
